The record followed here is ChEMBL document CHEMBL5653631, “A Potent and Selective ULK1 Inhibitor Suppresses Autophagy and Sensitizes Cancer Cells to Nutrient Stress” (iScience, 2018).

In assay [1] the target is Interleukin-1 receptor-associated kinase 1 (Homo sapiens) (UniProt P51617). Nature of the assay: Inhibition of human recombinant IRAK1 at 40 nM related to control ULK1.
The target in assay [2] is T1, Serine/threonine-protein kinase TAO1 (Homo sapiens) (UniProt Q7L7X3).
T1 sequence (whole entry): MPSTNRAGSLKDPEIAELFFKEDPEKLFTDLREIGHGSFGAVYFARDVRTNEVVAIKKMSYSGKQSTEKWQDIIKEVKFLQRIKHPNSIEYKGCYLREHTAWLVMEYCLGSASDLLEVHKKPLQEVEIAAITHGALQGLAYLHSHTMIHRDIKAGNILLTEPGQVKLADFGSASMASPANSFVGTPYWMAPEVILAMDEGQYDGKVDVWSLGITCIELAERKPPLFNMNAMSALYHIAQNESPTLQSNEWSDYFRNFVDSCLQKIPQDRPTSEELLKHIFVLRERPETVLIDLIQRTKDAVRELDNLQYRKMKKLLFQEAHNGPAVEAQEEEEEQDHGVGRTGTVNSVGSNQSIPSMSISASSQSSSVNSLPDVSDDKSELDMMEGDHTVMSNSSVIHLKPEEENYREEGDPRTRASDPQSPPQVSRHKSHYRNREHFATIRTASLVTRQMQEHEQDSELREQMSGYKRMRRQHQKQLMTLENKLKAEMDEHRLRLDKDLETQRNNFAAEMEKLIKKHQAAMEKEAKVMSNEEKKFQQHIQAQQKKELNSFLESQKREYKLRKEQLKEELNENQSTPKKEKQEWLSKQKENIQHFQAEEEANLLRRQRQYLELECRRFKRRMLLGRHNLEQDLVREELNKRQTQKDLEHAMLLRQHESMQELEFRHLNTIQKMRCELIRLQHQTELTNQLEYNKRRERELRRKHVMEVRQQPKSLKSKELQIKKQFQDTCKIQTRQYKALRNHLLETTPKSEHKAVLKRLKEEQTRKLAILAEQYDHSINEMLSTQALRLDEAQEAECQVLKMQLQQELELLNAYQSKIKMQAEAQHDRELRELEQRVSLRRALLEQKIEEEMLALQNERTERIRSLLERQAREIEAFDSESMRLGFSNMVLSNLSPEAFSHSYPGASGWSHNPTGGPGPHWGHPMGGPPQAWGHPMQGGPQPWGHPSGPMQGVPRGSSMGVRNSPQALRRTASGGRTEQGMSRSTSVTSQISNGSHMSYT
Kind of assay: Inhibition of human recombinant TAO1 at 40 nM related to control ULK1.

The target in assay [3] is Cyclin-dependent kinase 5 (Homo sapiens) (UniProt Q00535). Nature of the assay: Inhibition of human recombinant CDK5 at 40 nM in presence of ATP by radiometric assay relative to control.
Sequence of Cyclin-dependent kinase 5 (Homo sapiens) (Q00535 whole entry, looked up): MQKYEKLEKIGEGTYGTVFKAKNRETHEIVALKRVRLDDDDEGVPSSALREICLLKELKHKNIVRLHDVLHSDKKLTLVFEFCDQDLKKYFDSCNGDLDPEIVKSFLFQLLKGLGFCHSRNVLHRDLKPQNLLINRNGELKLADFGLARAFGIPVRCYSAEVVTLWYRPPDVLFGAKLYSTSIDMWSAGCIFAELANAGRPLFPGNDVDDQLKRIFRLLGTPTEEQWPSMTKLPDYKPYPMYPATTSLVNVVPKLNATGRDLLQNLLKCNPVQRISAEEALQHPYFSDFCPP
Assay [4] addresses Bone morphogenetic protein receptor type-1B (Homo sapiens) (UniProt O00238). Nature of the assay: Inhibition of human recombinant BMPR1B at 40 nM related to control ULK1. In a few lines: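 Radiometric activity assays in a panel of 327 human recombinant kinases, each run in duplicate at one inhibitor concentration. Activity remaining is expressed as percent of vehicle control, and percent inhibition is calculated as 100% minus percent activity remaining.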

Assay [5] deals with Serine/threonine-protein kinase PAK 6 (Homo sapiens) (UniProt Q9NQU5). Nature of the assay: Inhibition of human recombinant PAK6 at 500 nM in presence of ATP by radiometric assay relative to control.
Sequence of Serine/threonine-protein kinase PAK 6 (Homo sapiens) (Q9NQU5 whole entry, looked up): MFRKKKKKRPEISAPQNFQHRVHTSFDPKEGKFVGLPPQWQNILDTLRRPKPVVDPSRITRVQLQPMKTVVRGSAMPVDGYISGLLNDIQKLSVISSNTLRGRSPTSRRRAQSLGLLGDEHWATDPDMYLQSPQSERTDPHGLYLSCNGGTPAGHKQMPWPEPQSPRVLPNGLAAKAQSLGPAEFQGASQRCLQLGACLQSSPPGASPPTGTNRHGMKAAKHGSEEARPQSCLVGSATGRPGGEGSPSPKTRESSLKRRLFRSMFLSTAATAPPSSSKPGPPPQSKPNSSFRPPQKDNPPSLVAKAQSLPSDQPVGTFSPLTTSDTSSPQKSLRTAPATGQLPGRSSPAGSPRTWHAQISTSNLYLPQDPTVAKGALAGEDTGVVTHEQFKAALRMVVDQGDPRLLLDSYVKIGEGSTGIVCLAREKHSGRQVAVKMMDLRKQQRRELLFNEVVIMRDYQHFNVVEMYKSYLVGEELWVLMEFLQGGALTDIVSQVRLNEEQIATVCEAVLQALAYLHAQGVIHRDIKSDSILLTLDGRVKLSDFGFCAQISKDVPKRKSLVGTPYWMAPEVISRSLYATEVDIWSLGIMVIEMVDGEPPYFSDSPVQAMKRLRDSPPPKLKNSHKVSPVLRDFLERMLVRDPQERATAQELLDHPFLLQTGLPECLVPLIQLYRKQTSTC
Assay [6] concerns the target Serine/threonine-protein kinase 26 (Homo sapiens) (UniProt Q9P289). Nature of the assay: Inhibition of human recombinant MST4 at 500 nM related to control ULK1.
Assay [7] concerns the target Cyclin-dependent kinase-like 3 (Homo sapiens) (UniProt Q8IVW4). Nature of the assay: Inhibition of human recombinant CDKL3 at 500 nM in presence of ATP by radiometric assay relative to control.
In assay [8] the target is Cyclin-dependent kinase 12 (Homo sapiens) (UniProt Q9NYV4). Nature of the assay: Inhibition of human recombinant CRK7 at 500 nM in presence of ATP by radiometric assay relative to control.
Sequence of Cyclin-dependent kinase 12 (Homo sapiens) (Q9NYV4 whole entry, looked up): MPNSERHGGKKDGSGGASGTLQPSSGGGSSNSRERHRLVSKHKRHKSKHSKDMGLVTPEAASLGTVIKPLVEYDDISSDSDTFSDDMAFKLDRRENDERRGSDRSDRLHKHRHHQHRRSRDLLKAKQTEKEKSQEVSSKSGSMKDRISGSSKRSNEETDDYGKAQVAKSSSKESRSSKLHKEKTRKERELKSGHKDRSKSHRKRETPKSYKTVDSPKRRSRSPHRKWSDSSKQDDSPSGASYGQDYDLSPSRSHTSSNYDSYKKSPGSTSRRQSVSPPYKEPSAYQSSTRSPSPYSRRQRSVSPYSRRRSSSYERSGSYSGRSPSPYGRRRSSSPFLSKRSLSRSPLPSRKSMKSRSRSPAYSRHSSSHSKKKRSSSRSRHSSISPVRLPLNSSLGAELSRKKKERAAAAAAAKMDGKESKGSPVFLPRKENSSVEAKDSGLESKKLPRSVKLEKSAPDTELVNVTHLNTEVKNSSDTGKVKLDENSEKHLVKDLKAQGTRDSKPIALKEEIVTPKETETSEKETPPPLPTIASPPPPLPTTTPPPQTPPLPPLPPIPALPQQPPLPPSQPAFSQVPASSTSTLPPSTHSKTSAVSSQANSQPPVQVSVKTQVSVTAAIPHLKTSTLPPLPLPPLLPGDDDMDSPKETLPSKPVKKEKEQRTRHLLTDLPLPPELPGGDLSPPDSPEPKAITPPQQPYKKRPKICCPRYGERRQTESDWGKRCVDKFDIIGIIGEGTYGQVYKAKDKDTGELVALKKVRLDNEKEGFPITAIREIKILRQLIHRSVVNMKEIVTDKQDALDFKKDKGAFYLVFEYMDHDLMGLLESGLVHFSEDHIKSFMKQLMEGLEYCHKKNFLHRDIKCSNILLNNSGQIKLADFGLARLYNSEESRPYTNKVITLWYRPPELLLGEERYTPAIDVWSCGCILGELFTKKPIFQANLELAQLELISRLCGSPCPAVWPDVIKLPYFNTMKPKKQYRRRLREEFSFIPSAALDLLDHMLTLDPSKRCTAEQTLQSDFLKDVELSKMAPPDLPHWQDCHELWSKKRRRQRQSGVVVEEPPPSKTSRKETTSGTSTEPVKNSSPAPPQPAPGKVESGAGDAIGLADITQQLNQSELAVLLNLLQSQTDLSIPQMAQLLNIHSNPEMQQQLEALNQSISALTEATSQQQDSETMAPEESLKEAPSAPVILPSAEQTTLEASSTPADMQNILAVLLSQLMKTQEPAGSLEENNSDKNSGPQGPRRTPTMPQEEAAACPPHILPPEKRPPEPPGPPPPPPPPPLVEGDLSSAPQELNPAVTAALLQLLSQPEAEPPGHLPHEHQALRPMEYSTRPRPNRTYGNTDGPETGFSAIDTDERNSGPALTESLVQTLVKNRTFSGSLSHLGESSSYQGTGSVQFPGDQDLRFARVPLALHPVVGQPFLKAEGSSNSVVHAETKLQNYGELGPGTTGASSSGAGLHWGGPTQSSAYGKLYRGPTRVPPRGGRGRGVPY
For assay [9], the target named is T2, Mitogen-activated protein kinase kinase kinase kinase 2 (Homo sapiens) (UniProt Q12851).
T2 sequence (whole entry): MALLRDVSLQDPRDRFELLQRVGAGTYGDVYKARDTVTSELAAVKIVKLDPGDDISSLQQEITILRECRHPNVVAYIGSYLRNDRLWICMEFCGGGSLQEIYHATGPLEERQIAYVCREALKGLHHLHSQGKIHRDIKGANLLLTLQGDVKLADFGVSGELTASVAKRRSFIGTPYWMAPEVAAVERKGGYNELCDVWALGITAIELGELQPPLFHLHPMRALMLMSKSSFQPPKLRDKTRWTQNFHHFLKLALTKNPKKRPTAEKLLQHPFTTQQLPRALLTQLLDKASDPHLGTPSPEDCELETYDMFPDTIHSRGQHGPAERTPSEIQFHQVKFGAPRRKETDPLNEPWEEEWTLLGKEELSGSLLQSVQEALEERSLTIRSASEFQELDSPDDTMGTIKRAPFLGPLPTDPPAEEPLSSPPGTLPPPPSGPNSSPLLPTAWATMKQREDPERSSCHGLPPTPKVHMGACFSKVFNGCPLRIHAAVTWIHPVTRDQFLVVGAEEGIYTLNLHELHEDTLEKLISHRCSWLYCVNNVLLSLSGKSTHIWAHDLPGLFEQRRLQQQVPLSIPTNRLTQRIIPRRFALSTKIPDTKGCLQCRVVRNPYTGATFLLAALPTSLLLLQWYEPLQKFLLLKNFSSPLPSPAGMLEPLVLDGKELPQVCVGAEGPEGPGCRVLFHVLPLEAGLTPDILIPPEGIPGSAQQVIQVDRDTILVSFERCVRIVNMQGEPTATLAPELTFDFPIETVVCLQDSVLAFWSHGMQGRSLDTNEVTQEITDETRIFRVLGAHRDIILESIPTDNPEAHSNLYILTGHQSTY
Nature of the assay: Inhibition of human recombinant GCK at 15 nM in presence of ATP by radiometric assay relative to control.

Assay [10] concerns the target 3-phosphoinositide-dependent protein kinase 1 (Homo sapiens) (UniProt O15530). Kind of assay: Inhibition of human recombinant PDK1 at 15 nM in presence of ATP by radiometric assay relative to control.

Sequence of Bone morphogenetic protein receptor type-1B (Homo sapiens) (O00238 whole entry): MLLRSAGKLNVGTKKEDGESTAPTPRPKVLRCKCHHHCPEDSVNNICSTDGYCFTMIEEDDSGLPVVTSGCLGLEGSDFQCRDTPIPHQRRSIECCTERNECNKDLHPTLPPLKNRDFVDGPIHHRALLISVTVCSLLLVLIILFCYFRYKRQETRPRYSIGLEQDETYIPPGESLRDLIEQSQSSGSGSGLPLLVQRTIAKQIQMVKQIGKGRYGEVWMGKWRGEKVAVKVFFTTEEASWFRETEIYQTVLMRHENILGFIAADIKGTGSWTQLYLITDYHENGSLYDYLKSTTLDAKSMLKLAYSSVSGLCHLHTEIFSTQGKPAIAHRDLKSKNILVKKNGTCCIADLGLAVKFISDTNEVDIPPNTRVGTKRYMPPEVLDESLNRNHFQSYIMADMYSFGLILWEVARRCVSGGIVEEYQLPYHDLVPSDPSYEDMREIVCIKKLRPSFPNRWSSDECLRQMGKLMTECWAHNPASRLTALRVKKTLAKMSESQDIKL
Sequence of Serine/threonine-protein kinase 26 (Homo sapiens) (Q9P289 2-416 limits assumed): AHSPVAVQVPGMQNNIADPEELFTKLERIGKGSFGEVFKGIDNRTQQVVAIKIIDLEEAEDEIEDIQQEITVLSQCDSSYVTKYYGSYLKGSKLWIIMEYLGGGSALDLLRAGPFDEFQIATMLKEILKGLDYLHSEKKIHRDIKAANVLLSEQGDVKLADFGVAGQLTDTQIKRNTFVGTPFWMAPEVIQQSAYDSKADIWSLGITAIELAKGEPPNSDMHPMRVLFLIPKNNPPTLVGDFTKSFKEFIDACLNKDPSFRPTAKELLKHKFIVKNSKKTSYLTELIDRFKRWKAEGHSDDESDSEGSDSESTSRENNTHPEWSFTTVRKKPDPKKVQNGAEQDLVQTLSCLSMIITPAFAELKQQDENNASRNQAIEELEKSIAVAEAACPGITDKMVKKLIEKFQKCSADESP
Sequence of Cyclin-dependent kinase-like 3 (Homo sapiens) (Q8IVW4 whole entry, looked up): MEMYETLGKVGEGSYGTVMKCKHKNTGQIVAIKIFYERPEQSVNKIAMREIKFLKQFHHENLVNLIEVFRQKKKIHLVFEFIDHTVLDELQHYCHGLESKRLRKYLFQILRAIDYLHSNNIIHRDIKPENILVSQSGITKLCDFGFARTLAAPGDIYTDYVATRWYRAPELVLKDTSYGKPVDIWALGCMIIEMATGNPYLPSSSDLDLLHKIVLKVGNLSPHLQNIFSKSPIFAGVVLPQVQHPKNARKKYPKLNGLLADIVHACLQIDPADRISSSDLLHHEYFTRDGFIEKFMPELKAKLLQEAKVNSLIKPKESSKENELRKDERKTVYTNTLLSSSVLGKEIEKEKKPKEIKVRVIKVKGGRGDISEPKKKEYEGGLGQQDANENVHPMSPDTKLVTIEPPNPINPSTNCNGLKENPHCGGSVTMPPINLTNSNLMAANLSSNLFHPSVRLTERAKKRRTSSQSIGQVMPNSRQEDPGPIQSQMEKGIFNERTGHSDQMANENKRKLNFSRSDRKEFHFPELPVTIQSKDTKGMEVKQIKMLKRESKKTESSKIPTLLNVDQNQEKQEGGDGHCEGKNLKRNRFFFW
Sequence of 3-phosphoinositide-dependent protein kinase 1 (Homo sapiens) (O15530 whole entry, looked up): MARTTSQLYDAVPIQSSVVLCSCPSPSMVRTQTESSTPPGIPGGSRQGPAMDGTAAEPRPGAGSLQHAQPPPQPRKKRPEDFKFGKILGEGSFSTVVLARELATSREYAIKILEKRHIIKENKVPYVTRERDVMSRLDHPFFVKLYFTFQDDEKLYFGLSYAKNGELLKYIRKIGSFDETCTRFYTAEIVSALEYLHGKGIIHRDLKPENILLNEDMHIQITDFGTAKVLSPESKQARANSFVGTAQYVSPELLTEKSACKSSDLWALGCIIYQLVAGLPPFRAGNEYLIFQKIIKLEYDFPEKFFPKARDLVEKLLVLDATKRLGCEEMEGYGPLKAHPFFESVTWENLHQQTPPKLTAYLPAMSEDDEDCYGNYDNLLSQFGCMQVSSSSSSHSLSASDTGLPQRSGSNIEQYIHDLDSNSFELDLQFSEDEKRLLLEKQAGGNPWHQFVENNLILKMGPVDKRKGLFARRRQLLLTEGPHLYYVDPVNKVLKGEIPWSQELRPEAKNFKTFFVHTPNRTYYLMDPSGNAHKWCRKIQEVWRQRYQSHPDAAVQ

As a reminder, the inhibition is how much of the control response was suppressed. `O=C(N[C@@H](C1CC1)C(F)(F)F)c1cc(-c2cnn3cc(-c4ccc(F)cc4)cnc23)cs1`: the fold change (FC) in [1] is 0.1; in [2], 0; in assay [4], 0. Further, in [3], the inhibition stood at 47%.

On to `CNC(=O)c1ccccc1Oc1nc(Nc2cc(OC)c(OC)c(OC)c2)ncc1Br`, for which the results for the inhibition in assay [5], in assay [7] and in assay [8] were 19%, 0% and 0%, respectively. Further, in assay [6], the fold change (FC) is 0.

Take `CC(C)[C@H](NC(=O)c1cc(-c2cnn3cc(-c4ccc(OCCN5CCCCC5)cc4)cnc23)cs1)C(F)(F)F`: the inhibition in assay [9] turned out to be 34%; in assay [10], 6%.
